# Only some compounds are listed: those with a hit (about 2.5% of all), similar ones and a draw of the others.
# Platelet DG rel = modulates dense granule release in human platelets; hit rate 0.22% among 300,000; human platelet-rich plasma, SFLLRN dense granule ATP release, luminescence; inhibition, %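 (compounds screened at 7.5 µM in platelet-rich plasma)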;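 active means mean replicate score, as percent of positive control, at or above 50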
# TRPC4 inh = blocks the mouse TRPC4 cation channel; Q9QUQ5; hit rate 0.39% among 300,000; HEK293 TRPC4beta/mu-opioid, DAMGO-evoked Fluo4 calcium flux; stronger effect = lower value; B-score at 10 µM;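 active means B-score over 3 SD under the library average, no early fluorescence shift, positive overall ratio signal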
# Target sequence (Q9QUQ5 whole entry, looked up): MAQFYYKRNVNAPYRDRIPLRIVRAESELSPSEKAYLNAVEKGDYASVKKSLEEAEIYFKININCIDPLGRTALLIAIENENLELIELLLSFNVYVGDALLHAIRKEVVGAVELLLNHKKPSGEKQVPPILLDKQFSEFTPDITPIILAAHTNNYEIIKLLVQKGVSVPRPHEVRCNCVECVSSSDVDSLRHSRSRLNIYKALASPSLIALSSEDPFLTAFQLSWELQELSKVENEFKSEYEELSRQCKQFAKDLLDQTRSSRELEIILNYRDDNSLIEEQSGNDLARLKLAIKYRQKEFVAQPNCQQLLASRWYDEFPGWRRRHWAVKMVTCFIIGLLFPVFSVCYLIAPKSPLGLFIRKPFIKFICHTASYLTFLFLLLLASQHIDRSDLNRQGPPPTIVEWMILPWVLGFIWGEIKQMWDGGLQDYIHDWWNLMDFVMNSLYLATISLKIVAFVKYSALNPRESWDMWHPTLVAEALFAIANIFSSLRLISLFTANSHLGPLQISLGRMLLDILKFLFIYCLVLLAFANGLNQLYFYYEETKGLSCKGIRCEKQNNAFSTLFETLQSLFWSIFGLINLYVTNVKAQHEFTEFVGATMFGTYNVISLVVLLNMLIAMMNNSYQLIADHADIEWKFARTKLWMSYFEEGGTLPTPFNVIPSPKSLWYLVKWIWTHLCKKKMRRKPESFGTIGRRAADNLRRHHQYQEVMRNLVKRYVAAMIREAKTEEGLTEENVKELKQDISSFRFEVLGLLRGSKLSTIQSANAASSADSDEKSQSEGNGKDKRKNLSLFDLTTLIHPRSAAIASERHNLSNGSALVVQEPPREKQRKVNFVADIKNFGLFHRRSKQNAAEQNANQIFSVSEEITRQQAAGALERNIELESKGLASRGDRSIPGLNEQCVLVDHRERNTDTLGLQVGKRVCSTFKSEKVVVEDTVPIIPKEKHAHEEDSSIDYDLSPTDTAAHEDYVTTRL
#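 material = TRPC4beta/mu-opioid receptor HEK293 cell line | probe or stimulus = sequential submaximal and maximal DAMGO stimulation | compound dosing = one concentration per compound | measured by = Fluo4 Ca2+ flux fluorescence | evaluation = integrated fluorescence ratio relative to baseline, converted to per-well B score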
# TRPC6 act = mouse TRPC6 channel activation; HEK293-TRPC6 membrane potential dye fluorescence; stronger effect = higher value; B-score at 10 µM; hit rate 0.13% among 310,000; Q61143;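 active means B-score of the integrated fluorescence ratio above library mean plus 3 SD, and starting fluorescence ratio within library mean plus 5 SD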;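 further: higher score means more depolarization so channel activation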
# TRPC4 act = TRPC4 (mouse) channel activation | hit rate 0.49% among 310,000 | B-score at 10 µM | HEK293 TRPC4beta/mu-opioid, Fluo4 calcium fluorescence; stronger effect = higher value;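 active means B-score above 5 SD of library B-scores, and initial fluorescence ratio not above library mean plus 5 SD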;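 further: positive B-score marks a calcium rise read as TRPC4 activation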
#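 Material: HEK293 stable line with TRPC4beta plus mu-opioid receptor; technique: Fluo4 calcium-sensitive dye fluorescence, kinetic, 1 Hz baseline; timing: Fluo4 dye loading 45 min at room temperature, 110 s recording; controls: assay buffer as low control, maximal DAMGO as high control; read-out: integrated baseline-normalised fluorescence ratio, converted to per-well B score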
# TRPC4 potent = allosteric potentiators of mouse TRPC4 channel. Q9QUQ5. HEK293 TRPC4beta/mu-opioid, DAMGO EC20, Fluo-4 Ca2+ flux; stronger effect = higher value. B-score at 10 µM. hit rate 0.42% among 310,000;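 active means B-score of calcium response area above 5 SD of library B-scores, with initial fluorescence ratio within 5 SD of library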;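 further: B-score of integrated fluorescence ratio over time as area under calcium response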
# TRPC6 inh = blocks the mouse TRPC6 cation channel; Q61143; HEK293-TRPC6, membrane potential dye, ACh-evoked depolarization; stronger effect = lower value; B-score at 10 µM; hit rate 1.1% among 310,000;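 active means B-score under library mean minus 3 SD, initial fluorescence not abnormally high, positive integrated signal ratio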;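 further: B-score derived from integrated fluorescence ratio over the kinetic read; more negative B-score means stronger inhibition of depolarization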
# TRPC4 spec 2 = second check of whether TRPC6 inhibitors also affect mouse TRPC4; shares compounds with TRPC6 inh; HEK293 TRPC4/MOR, membrane potential dye fluorescence; channel activated by saturating DAMGO dose; inhibition, % at 10 µM; hit rate 42% among 920; AID 2776;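 active means compounds whose fluorescence signal differed from control wells by over 3 SD, either direction, in both duplicate plates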
# TRPC4 spec = mouse TRPC4 off-target activity of TRPC6 inhibitors. AID 2777. shares compounds with TRPC6 inh. hit rate 61% among 920. activity change, negative = inhibition, % at 10 µM. HEK293 TRPC4/mu-opioid, membrane potential fluorescence;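 active means rise or fall in signal beyond 3 SD of buffer-only wells in both replicate plates, either sign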;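 further: integrated kinetic ratio of fluorescence range over baseline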
# HEK293 MPD ctr 2-1 = second check of TRPC6 inhibitor effects in parental HEK293 cells; shares compounds with TRPC6 inh; parental HEK293 membrane potential dye fluorescence; maximal acetylcholine challenge after compound addition; signal change vs control, % at 10 µM; hit rate 31% among 920; AID 2779;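 active means membrane potential signal moving either way by over 3 SD of the maximum-effect control, in both duplicate plates, meaning non-specific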
# HEK293 MPD ctr-1 = counter-screen for TRPC6 inhibitors: effect in parental HEK293 cells; membrane potential signal change, % at 10 µM; hit rate 60% among 920; parental HEK293 membrane potential dye fluorescence; shares compounds with TRPC6 inh;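 active means membrane potential signal shifting up or down by more than 3 SD of buffer-only wells, on both duplicate plates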
# HEK293 MPD ctr-2 = counter-screen for TRPC6 modulators: effect in parental HEK293 cells. membrane potential dye fluorescence. AID 488924. membrane potential signal change, % at 10 µM. hit rate 51% among 2,400. shares compounds with TRPC6 inh;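 active means membrane potential signal moves up or down beyond 5 SD from buffer-only wells, on both duplicate plates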
# HEK293 MPD ctr 2-2 = parental HEK293 nonspecific activity of TRPC6 modulators, second screen. shares compounds with TRPC6 inh. membrane potential dye fluorescence; after compound, maximal acetylcholine stimulation. inhibition, % at 10 µM. hit rate 14% among 2,400;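 active means membrane potential signal drops by more than 5 SD from the mean control signal, in both duplicate plates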;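 further: plate controls were acetylcholine ECmax control wells for no effect and buffer only wells for full effect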
# TRPC4/MOR mod = selectivity of TRPC6 modulators against mouse TRPC4; shares compounds with TRPC6 inh; HEK293 TRPC4/mu-opioid, membrane potential fluorescence; percent change from control (negative = decrease, positive = increase), % at 10 µM; hit rate 69% among 2,400; AID 488927;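 active means membrane potential signal moved up or down beyond 5 SD of buffer control wells, in both duplicate plates, actives on both sides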;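 further: plate controls were assay buffer wells for no effect and DAMGO maximal-effect wells for full effect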
# TRPC4/MOR inh 2 = second check of whether TRPC6 modulators also affect mouse TRPC4; hit rate 55% among 2,400; shares compounds with TRPC6 inh; inhibition, % at 10 µM; AID 488928; HEK293 TRPC4/mu-opioid, membrane potential dye fluorescence; stimulated with maximal-effect DAMGO;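 active means drop in membrane potential signal beyond 5 SD of the control wells in both duplicate plates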;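 further: TRPC4 counter screen for TRPC6 hits run under conditions tuned for TRPC6 not TRPC4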
# TRPC6 block conf = mouse TRPC6 inhibitor confirmation; inhibition, % at 10 µM; hit rate 43% among 3,300; shares compounds with TRPC6 inh; HEK293-TRPC6, membrane potential dye, ACh-evoked depolarization; AID 488960;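 active means fluorescence ratio falls more than 5 SD below the full-stimulation control mean, in both duplicate runs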;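 further: integrated fluorescence ratio of peak minus minimum over baseline after agonist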
# TRPC6 act conf = mouse TRPC6 activator confirmation; HEK293-TRPC6 membrane potential dye fluorescence, FDSS; shares compounds with TRPC6 inh; AID 488961; activation, % at 10 µM; hit rate 11% among 2,800;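 active means ratio signal rise beyond 5 SD above unstimulated control wells' mean, seen in both duplicate runs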;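 further: plate controls were buffer EC0 wells for no effect and acetylcholine ECmax response for full effect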
# * marks the source's active call; other numbers are inactive results; i = inactive; . = not tested or not shown.
SMILES,Platelet DG rel,TRPC4 inh,TRPC6 act,TRPC4 act,TRPC4 potent,TRPC6 inh,HEK293 MPD ctr-2,HEK293 MPD ctr 2-2,TRPC4/MOR mod,TRPC4/MOR inh 2,TRPC6 block conf,TRPC6 act conf,others
CCN(CC)c1ccc(CNc2nc3ccccc3n2CCN2CCCCC2)cc1,8,i,i,119*,i,-5.9*,i,i,32%*,97%*,52%*,i,
CCN(CC)CCn1c(=N)n(CCOc2ccccc2)c2ccccc21,-11,i,i,i,i,-12*,.,.,.,.,i,i,TRPC4 spec 2=52%*;TRPC4 spec=15%*;HEK293 MPD ctr 2-1=272%*;HEK293 MPD ctr-1=6.5%*
COc1cc2c(cc1OC)C(C)N(S(=O)(=O)c1ccc(C)cc1)CC2 (stereo unspecified),-4,i,i,i,i,-6.9*,.,.,.,.,i,.,TRPC4 spec 2=i;TRPC4 spec=-0.1%*;HEK293 MPD ctr 2-1=i;HEK293 MPD ctr-1=1.0%*
COc1ccc(-c2nc3cccc(C)n3c2NCC2CCCO2)cc1O (stereo unspecified),4,i,i,i,i,-6*,-232%*,i,-42%*,46%*,45%*,i,
CC(C)n1c(=NC(=O)c2ccco2)c(C#N)cc2c(=O)n3ccccc3cc21,-16,i,i,i,i,-6.1*,-86%*,i,-24%*,i,i,i,
CCOc1ccc2[nH]c(C)c(CN3CCOCC3)c(=O)c2c1,1,i,i,i,i,i,.,.,.,.,.,.,
COC1CCN(Cc2c(C(=O)N3CCN(C4CCCCC4)CC3)nc3ccccn23)CC1,-4,i,i,i,i,i,.,.,.,.,.,.,
CCc1ccccc1NC(=O)CN(C)C(=O)CSc1nn(-c2ccccc2)c(=S)s1,-2,i,i,i,i,i,.,.,.,.,.,.,
CC(C)CC1NC(C(=O)O)Cc2c1[nH]c1ccccc21 (stereo unspecified),0,i,i,i,i,i,.,.,.,.,.,.,
COc1ccc2ccccc2c1CNC(C)CCc1ccccc1 (stereo unspecified),4,i,i,i,i,-7.8*,.,.,.,.,53%*,.,TRPC4 spec 2=34%*;TRPC4 spec=90%*;HEK293 MPD ctr 2-1=i;HEK293 MPD ctr-1=56%*
COc1cccc(N=Nc2c(N)[nH]n3c(=O)cc(-c4ccccc4)nc23)c1,-30,i,i,i,i,-5.3*,i,i,-20%*,66%*,i,i,
COc1ccc(C(=O)N2CCC(=O)N(C(CO)Cc3ccccc3)CC2)cc1 (stereo unspecified),-12,i,i,i,i,i,.,.,.,.,.,.,
N=c1c2ccccc2nc2n1CCCCCCCCCCC2,-1,i,i,i,i,-7.6*,.,.,.,.,i,.,TRPC4 spec 2=50%*;TRPC4 spec=17%*;HEK293 MPD ctr 2-1=254%*;HEK293 MPD ctr-1=18%*
Cc1ccc(Cn2c(=N)n(CC(O)c3ccco3)c3ccccc32)cc1 (stereo unspecified),28,-8*,i,i,i,-5.6*,178%*,i,33%*,88%*,54%*,.,
CCN(CC)c1ccc(S(=O)(=O)N2CCCCC2)cc1NC(=O)C1CCC1,10,i,12*,i,i,-5.5*,i,i,22%*,30%*,76%*,96%*,
COc1ccc(OC)c2sc(N(CCN(C)C)C(=O)c3ccc4ccccc4c3)nc12,-1,i,i,i,12*,-7.6*,.,.,.,.,79%*,i,TRPC4 spec 2=i;TRPC4 spec=i;HEK293 MPD ctr 2-1=i;HEK293 MPD ctr-1=i
Cc1ccc(N(CCC#N)C(=O)COC(=O)C2CCN(c3ccc(C(F)(F)F)cn3)CC2)cc1,17,i,i,i,i,i,.,.,.,.,.,.,
CC(C)c1ccc2c(c1)[C@H]1OCC[C@H]1[C@@H](c1cccs1)N2,-1,i,i,i,i,i,.,.,.,.,.,.,
COc1cc(CNCCc2ccc(S(N)(=O)=O)cc2)ccc1OCC(=O)NC1CCCCC1,2,i,12*,47*,i,-12*,i,i,i,i,i,i,
O=C1CC(C(=O)Nc2cc(Cl)ccc2Cl)n2ncnc2N1 (stereo unspecified),-2,i,i,i,i,i,.,.,.,.,.,.,
O=C(COC(=O)c1ncc(Cl)c(Cl)c1Cl)c1ccc(Cl)s1,-18,i,i,i,i,i,.,.,.,.,.,.,
CCN(CC)c1ccc(-c2nc3cnccc3n2C)cc1,-7,i,i,i,i,-5.9*,-170%*,i,-30%*,34%*,i,i,
COc1ccc(/C=N\Nc2ccccn2)c(OC)c1,8,i,i,i,i,i,.,.,.,.,.,.,
COc1ccccc1CNCC(=O)Nc1ccc(C(F)(F)F)cc1,1,i,i,i,i,-5.2*,i,i,i,42%*,i,i,
COc1cc(/C=C2/C(=O)N(c3cccc(Br)c3)N=C2C)cc(OC)c1O,10,i,i,i,i,-5.4*,i,i,-26%*,72%*,53%*,i,
Cc1ccccc1-c1noc(-c2ccc(Cl)cc2)n1,5,i,i,i,i,i,.,.,.,.,.,.,
CN(C)c1ccc(Nc2nc(N)c3ccccc3n2)cc1,80*,i,i,i,i,-7.3*,-182%*,90%*,-45%*,86%*,84%*,i,

# Bioassay records as filed in PubChem BioAssay.
